# Reference: ChEMBL document CHEMBL2151030, “Improving the solubility of a new class of antiinflammatory pharmacodynamic hybrids, that release nitric oxide and inhibit cycloxygenase-2 isoenzyme” (Eur J Med Chem, 2012)
# Columns and labels:
# Assay type in all cases: cell-based
# [1] = target: T1, Prostaglandin G/H synthase 1 (Mus musculus) (UniProt P22437); assay: Inhibition of COX1-mediated PGE2 production in mouse J774 cells at 10 uM preincubated for 15 mins measured after 30 mins by radioimmunoassay relative to control
# T1 sequence (whole entry): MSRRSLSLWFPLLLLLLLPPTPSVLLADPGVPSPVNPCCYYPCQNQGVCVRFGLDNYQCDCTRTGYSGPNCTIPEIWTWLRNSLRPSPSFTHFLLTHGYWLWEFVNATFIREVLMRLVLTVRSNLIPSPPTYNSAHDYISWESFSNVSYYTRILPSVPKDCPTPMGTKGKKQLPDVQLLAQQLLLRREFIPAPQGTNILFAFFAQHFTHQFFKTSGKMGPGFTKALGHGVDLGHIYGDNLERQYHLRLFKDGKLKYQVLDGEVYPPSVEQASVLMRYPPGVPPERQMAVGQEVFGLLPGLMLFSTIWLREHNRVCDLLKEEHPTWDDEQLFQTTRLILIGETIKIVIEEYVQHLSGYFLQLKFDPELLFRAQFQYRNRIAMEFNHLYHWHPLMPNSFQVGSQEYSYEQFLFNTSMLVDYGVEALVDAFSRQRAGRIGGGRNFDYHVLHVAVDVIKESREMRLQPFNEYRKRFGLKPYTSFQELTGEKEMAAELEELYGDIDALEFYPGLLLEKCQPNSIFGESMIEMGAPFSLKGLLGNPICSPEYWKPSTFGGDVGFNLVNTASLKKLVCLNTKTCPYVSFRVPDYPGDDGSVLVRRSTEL
# Method in brief: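 Murine J774 macrophages in DMEM with 10% FBS, glutamine, HEPES, pyruvate and antibiotics, adhered 2 h at 37 °C in 5% CO2. Medium was refreshed, cells were pretreated with compound for 15 min, then given 15 μM arachidonic acid for 30 min at 37 °C. PGE2 in supernatant was measured by RIA as % inhibition versus control, triplicate wells, mean of three experiments.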
# [2] = target: T2, Prostaglandin G/H synthase 2 (Mus musculus, UniProt Q05769); assay: Inhibition of COX2-mediated PGE2 production in LPS-induced mouse J774 cells by radioimmunoassay
# T2 sequence (Q05769 whole entry): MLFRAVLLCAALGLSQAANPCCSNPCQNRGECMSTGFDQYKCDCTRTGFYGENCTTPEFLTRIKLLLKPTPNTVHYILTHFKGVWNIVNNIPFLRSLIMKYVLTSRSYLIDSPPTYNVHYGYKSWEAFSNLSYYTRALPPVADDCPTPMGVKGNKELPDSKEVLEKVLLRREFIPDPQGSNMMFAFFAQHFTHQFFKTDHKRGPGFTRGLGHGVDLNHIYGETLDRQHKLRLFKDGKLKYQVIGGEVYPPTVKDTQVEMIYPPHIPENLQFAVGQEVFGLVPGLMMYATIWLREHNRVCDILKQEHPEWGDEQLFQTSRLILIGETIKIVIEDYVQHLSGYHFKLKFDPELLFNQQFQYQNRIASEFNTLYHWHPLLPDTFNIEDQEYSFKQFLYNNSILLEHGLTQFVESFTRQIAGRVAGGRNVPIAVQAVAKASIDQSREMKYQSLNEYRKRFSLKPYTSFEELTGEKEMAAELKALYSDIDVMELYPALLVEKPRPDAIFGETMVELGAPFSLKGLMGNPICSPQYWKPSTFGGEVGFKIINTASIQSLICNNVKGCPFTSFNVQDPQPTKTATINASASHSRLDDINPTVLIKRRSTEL
# Method in brief: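 J774 murine macrophages stimulated 24 h with E. coli LPS (10 µg/mL) to induce COX-2, with or without compound (0.01–10 μM). Supernatant PGE2 measured by RIA; percent inhibition against controls. Triplicate wells, mean of three experiments; IC50 from sigmoidal variable-slope fit.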
# J774 = assay: Selectivity index, ratio of IC50 for COX1-mediated PGE2 production to IC50 for COX2-mediated PGE2 production in mouse J774 cells
# Method in brief: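 Ratio of the COX-1 IC50 to the COX-2 IC50, both from PGE2 RIA in J774 cells. For COX-1, cells were given compound for 15 min, then 15 μM arachidonic acid for 30 min; lower concentrations (0.01–1 μM) were tested when warranted. For COX-2, cells were given LPS 10 µg/mL for 24 h with compound at 0.01–10 μM. IC50 came from a sigmoidal variable-slope fit.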
# [3] = target: T3, Prostaglandin G/H synthase 1 (Mus musculus, UniProt P22437); assay: Inhibition of COX1-mediated PGE2 production in mouse J774 cells preincubated for 15 mins measured after 30 mins by radioimmunoassay
# T3 sequence (P22437 whole entry): T1 sequence (whole entry)
# Method in brief: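 Murine J774 macrophages in DMEM/10% FBS, adhered 2 h at 37 °C. […] Supernatant PGE2 measured by RIA. Triplicate wells, mean of three experiments; IC50 by sigmoidal variable-slope fit.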
# [4] = target: T4, Prostaglandin G/H synthase 2 (Mus musculus) (UniProt Q05769); assay: Inhibition of COX2-mediated PGE2 production in LPS-induced mouse J774 cells by radioimmunoassay relative to control; design: concentration or dose not given beside the values; conditions: concentration not given here
# T4 sequence (whole entry): T2 sequence (Q05769 whole entry)
# Method in brief: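 J774 cells, cultured as for the COX-1 assay, were stimulated 24 h with E. coli LPS (10 µg/mL) to induce COX-2, with or without compound at 0.01–10 μM. Supernatant PGE2 was measured by RIA as % inhibition versus control, triplicate wells, mean of three experiments. IC50 came from a sigmoidal variable-slope dose-response fit.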
Compound,inhibition [1],IC50 [2],Ratio IC50 (J774),IC50 [3],inhibition [4]
Cc1c(C(N)C(=O)OCCCO)cc(-c2ccc(S(C)(=O)=O)cc2)n1-c1cccc(F)c1 (stereo not given),30%,1190 nM,> 8.4,> 10000 nM,79%
Cc1c(C(N)C(=O)OCCCCO)cc(-c2ccc(S(C)(=O)=O)cc2)n1-c1cccc(F)c1 (stereo not given),23%,1500 nM,> 6.67,> 10000 nM,100%
Cc1c(C(N)C(=O)OCCCCO)cc(-c2ccc(S(C)(=O)=O)cc2)n1-c1ccc(F)cc1 (stereo not given),10%,220 nM,> 45.5,> 10000 nM,100%
